Experimental data published in ChEMBL document CHEMBL4689842, “EUbOPEN Chemogenomics Library wave 1” (2021).

Assays:
Format in all cases: toxicity, cell-based
U2OS [1] = assay: Incucyte cell viability with U2OS; conditions: human, 10 µM, compound concentration 10 uM; also: filed as whole numbers so only -1 and 0 and 1 occur
HEK-293T = assay: Incucyte cell viability with HEK293T; conditions: human, 10 µM, compound concentration 10 uM; also: filed as whole numbers so only -1 and 0 and 1 occur
U2OS [2] = assay: Multiplex assay against U2OS; conditions: human
Procedure, shortened: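 On a CQ1 microscope at 37°C and 5% CO2, live cells were imaged after compound addition. They had been stained at seeding with Hoechst33342, BioTracker Green Microtubule Cytoskeleton Dye, MitoTracker Red and Annexin V Alexa Fluor 680. CellPathfinder machine-learning gating assigned cells to Hoechst high-intensity objects or normal cells, normal cells to healthy, pyknosed or fragmented nuclei, and pyknosed cells to mitotic or apoptotic. Tubulin, mitochondrial-mass and membrane-permeability phenotypes are per cents of healthy-nucleus cells.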

[3] = 6 h, replicate number 1, timepoint 6 hours
[4] = 12 h, replicate number 1, timepoint 12 hours
[5] = 18 h, replicate number 1, timepoint 18 hours
[6] = 24 h, replicate number 1, timepoint 24 hours
[7] = 12 h, 1 µM, compound concentration 1 uM, replicate 1
[8] = 12 h, 1 µM, compound concentration 1 uM, replicate 2
[9] = 12 h, 10 µM, compound concentration 10 uM, replicate 1
[10] = 12 h, 10 µM, compound concentration 10 uM, replicate 2
[11] = 24 h, 1 µM, compound concentration 1 uM, replicate 1
[12] = 24 h, 1 µM, compound concentration 1 uM, replicate 2
[13] = 24 h, 10 µM, compound concentration 10 uM, replicate 1
[14] = 24 h, 10 µM, compound concentration 10 uM, replicate 2
[15] = 48 h, 1 µM, compound concentration 1 uM, replicate 1
[16] = 48 h, 1 µM, compound concentration 1 uM, replicate 2
[17] = 48 h, 10 µM, compound concentration 10 uM, replicate 1
[18] = 48 h, 10 µM, compound concentration 10 uM, replicate 2

CC(C)c1cc(Nc2nc(N3CCC[C@H](N)C3)ncc2C(N)=O)cc(C(C)C)n1
Growth Rate (U2OS [1]; 0 h, replicate number 1, timepoint 0 hours): 1 | Growth Rate (U2OS [1]; 0 h, replicate number 2, timepoint 0 hours): 0 | Growth Rate (U2OS [1]; [3]): 0 | Growth Rate (U2OS [1]; 6 h, replicate number 2, timepoint 6 hours): 1 | Growth Rate (U2OS [1]; [4]): 0 | Growth Rate (U2OS [1]; [5]): 0 | Growth Rate (U2OS [1]; [6]): 0 | Growth Rate (HEK-293T; [3]): 0 | Growth Rate (HEK-293T; [4]): 0 | Growth Rate (HEK-293T; [5]): 0 | Growth Rate (HEK-293T; [6]): 0 | Population Apoptotic (%) (U2OS [2]; [7]): 51% | Population Fragmented Nuclei (%) (U2OS [2]; [7]): 8% | Population Healthy Nuclei (%) (U2OS [2]; [7]): 67% | Population Hoechst High Intensity Objects (%) (U2OS [2]; [7]): 5% | Population Membrane Permeable-Phenotype (%) (U2OS [2]; [7]): 22% | Population Mitochondria Different-Phenotype (%) (U2OS [2]; [7]): 89% | Population Mitotic Cells (%) (U2OS [2]; [7]): 48% | Population Normal (%) (U2OS [2]; [7]): 94% | Population Pyknosed Nuclei (%) (U2OS [2]; [7]): 23% | Population Tubulin-Different-Phenotype (%) (U2OS [2]; [7]): 100% | Total Cell Count (U2OS [2]; [7]): 201 | Population Apoptotic (%) (U2OS [2]; [8]): 44% | Population Fragmented Nuclei (%) (U2OS [2]; [8]): 12% | Population Healthy Nuclei (%) (U2OS [2]; [8]): 75% | Population Hoechst High Intensity Objects (%) (U2OS [2]; [8]): 9% | Population Membrane Permeable-Phenotype (%) (U2OS [2]; [8]): 16% | Population Mitochondria Different-Phenotype (%) (U2OS [2]; [8]): 92% | Population Mitotic Cells (%) (U2OS [2]; [8]): 55% | Population Normal (%) (U2OS [2]; [8]): 90% | Population Pyknosed Nuclei (%) (U2OS [2]; [8]): 12% | Population Tubulin-Different-Phenotype (%) (U2OS [2]; [8]): 96% | Total Cell Count (U2OS [2]; [8]): 82 | Population Apoptotic (%) (U2OS [2]; [9]): 64% | Population Fragmented Nuclei (%) (U2OS [2]; [9]): 23% | Population Healthy Nuclei (%) (U2OS [2]; [9]): 39% | Population Hoechst High Intensity Objects (%) (U2OS [2]; [9]): 4% | Population Membrane Permeable-Phenotype (%) (U2OS [2]; [9]): 88% | Population Mitochondria Different-Phenotype (%) (U2OS [2]; [9]): 98% | Population Mitotic Cells (%) (U2OS [2]; [9]): 35% | Population Normal (%) (U2OS [2]; [9]): 95% | Population Pyknosed Nuclei (%) (U2OS [2]; [9]): 37% | Total Cell Count (U2OS [2]; [9]): 161 | Population Apoptotic (%) (U2OS [2]; [10]): 65% | Population Fragmented Nuclei (%) (U2OS [2]; [10]): 19% | Population Healthy Nuclei (%) (U2OS [2]; [10]): 31% | Population Hoechst High Intensity Objects (%) (U2OS [2]; [10]): 14% | Population Membrane Permeable-Phenotype (%) (U2OS [2]; [10]): 100% | Population Mitochondria Different-Phenotype (%) (U2OS [2]; [10]): 93% | Population Mitotic Cells (%) (U2OS [2]; [10]): 34% | Population Normal (%) (U2OS [2]; [10]): 85% | Population Pyknosed Nuclei (%) (U2OS [2]; [10]): 48% | Population Tubulin-Different-Phenotype (%) (U2OS [2]; [10]): 100% | Total Cell Count (U2OS [2]; [10]): 55 | Population Apoptotic (%) (U2OS [2]; [11]): 57% | Population Fragmented Nuclei (%) (U2OS [2]; [11]): 9% | Population Healthy Nuclei (%) (U2OS [2]; [11]): 61% | Population Hoechst High Intensity Objects (%) (U2OS [2]; [11]): 6% | Population Membrane Permeable-Phenotype (%) (U2OS [2]; [11]): 22% | Population Mitochondria Different-Phenotype (%) (U2OS [2]; [11]): 90% | Population Mitotic Cells (%) (U2OS [2]; [11]): 42% | Population Normal (%) (U2OS [2]; [11]): 93% | Population Pyknosed Nuclei (%) (U2OS [2]; [11]): 29% | Population Tubulin-Different-Phenotype (%) (U2OS [2]; [11]): 98% | Total Cell Count (U2OS [2]; [11]): 206 | Population Apoptotic (%) (U2OS [2]; [12]): 26% | Population Fragmented Nuclei (%) (U2OS [2]; [12]): 10% | Population Healthy Nuclei (%) (U2OS [2]; [12]): 68% | Population Hoechst High Intensity Objects (%) (U2OS [2]; [12]): 5% | Population Membrane Permeable-Phenotype (%) (U2OS [2]; [12]): 30% | Population Mitochondria Different-Phenotype (%) (U2OS [2]; [12]): 96% | Population Mitotic Cells (%) (U2OS [2]; [12]): 73% | Population Normal (%) (U2OS [2]; [12]): 94% | Population Pyknosed Nuclei (%) (U2OS [2]; [12]): 20% | Population Tubulin-Different-Phenotype (%) (U2OS [2]; [12]): 94% | Total Cell Count (U2OS [2]; [12]): 77 | Population Apoptotic (%) (U2OS [2]; [13]): 74% | Population Fragmented Nuclei (%) (U2OS [2]; [13]): 32% | Population Hoechst High Intensity Objects (%) (U2OS [2]; [13]): 9% | Population Membrane Permeable-Phenotype (%) (U2OS [2]; [13]): 97% | Population Mitochondria Different-Phenotype (%) (U2OS [2]; [13]): 100% | Population Mitotic Cells (%) (U2OS [2]; [13]): 25% | Population Normal (%) (U2OS [2]; [13]): 90% | Population Pyknosed Nuclei (%) (U2OS [2]; [13]): 44% | Population Tubulin-Different-Phenotype (%) (U2OS [2]; [13]): 97% | Total Cell Count (U2OS [2]; [13]): 167 | Population Apoptotic (%) (U2OS [2]; [14]): 84% | Population Fragmented Nuclei (%) (U2OS [2]; [14]): 23% | Population Healthy Nuclei (%) (U2OS [2]; [14]): 23% | Population Hoechst High Intensity Objects (%) (U2OS [2]; [14]): 17% | Population Membrane Permeable-Phenotype (%) (U2OS [2]; [14]): 100% | Population Mitochondria Different-Phenotype (%) (U2OS [2]; [14]): 90% | Population Mitotic Cells (%) (U2OS [2]; [14]): 16% | Population Normal (%) (U2OS [2]; [14]): 82% | Population Pyknosed Nuclei (%) (U2OS [2]; [14]): 53% | Population Tubulin-Different-Phenotype (%) (U2OS [2]; [14]): 100% | Total Cell Count (U2OS [2]; [14]): 57 | Population Apoptotic (%) (U2OS [2]; [15]): 54% | Population Fragmented Nuclei (%) (U2OS [2]; [15]): 17% | Population Healthy Nuclei (%) (U2OS [2]; [15]): 45% | Population Hoechst High Intensity Objects (%) (U2OS [2]; [15]): 7% | Population Membrane Permeable-Phenotype (%) (U2OS [2]; [15]): 26% | Population Mitochondria Different-Phenotype (%) (U2OS [2]; [15]): 83% | Population Mitotic Cells (%) (U2OS [2]; [15]): 45% | Population Normal (%) (U2OS [2]; [15]): 92% | Population Pyknosed Nuclei (%) (U2OS [2]; [15]): 37% | Population Tubulin-Different-Phenotype (%) (U2OS [2]; [15]): 94% | Total Cell Count (U2OS [2]; [15]): 249 | Population Apoptotic (%) (U2OS [2]; [16]): 52% | Population Fragmented Nuclei (%) (U2OS [2]; [16]): 14% | Population Healthy Nuclei (%) (U2OS [2]; [16]): 60% | Population Hoechst High Intensity Objects (%) (U2OS [2]; [16]): 3% | Population Membrane Permeable-Phenotype (%) (U2OS [2]; [16]): 46% | Population Mitochondria Different-Phenotype (%) (U2OS [2]; [16]): 88% | Population Mitotic Cells (%) (U2OS [2]; [16]): 47% | Population Normal (%) (U2OS [2]; [16]): 96% | Population Pyknosed Nuclei (%) (U2OS [2]; [16]): 25% | Population Tubulin-Different-Phenotype (%) (U2OS [2]; [16]): 96% | Total Cell Count (U2OS [2]; [16]): 86 | Population Apoptotic (%) (U2OS [2]; [17]): 89% | Population Fragmented Nuclei (%) (U2OS [2]; [17]): 36% | Population Healthy Nuclei (%) (U2OS [2]; [17]): 5% | Population Hoechst High Intensity Objects (%) (U2OS [2]; [17]): 15% | Population Membrane Permeable-Phenotype (%) (U2OS [2]; [17]): 100% | Population Mitochondria Different-Phenotype (%) (U2OS [2]; [17]): 100% | Population Mitotic Cells (%) (U2OS [2]; [17]): 10% | Population Normal (%) (U2OS [2]; [17]): 84% | Population Pyknosed Nuclei (%) (U2OS [2]; [17]): 58% | Population Tubulin-Different-Phenotype (%) (U2OS [2]; [17]): 100% | Total Cell Count (U2OS [2]; [17]): 155 | Population Apoptotic (%) (U2OS [2]; [18]): 95% | Population Fragmented Nuclei (%) (U2OS [2]; [18]): 34% | Population Healthy Nuclei (%) (U2OS [2]; [18]): 9% | Population Hoechst High Intensity Objects (%) (U2OS [2]; [18]): 26% | Population Mitotic Cells (%) (U2OS [2]; [18]): 4% | Population Normal (%) (U2OS [2]; [18]): 73% | Population Pyknosed Nuclei (%) (U2OS [2]; [18]): 56% | Total Cell Count (U2OS [2]; [18]): 56
